Measurements taken from ChEMBL document CHEMBL4680339, “Synthesis and bioevaluation of N-(3,4,5-trimethoxyphenyl)-1H-pyrazolo[3,4-b]pyridin-3-amines as tubulin polymerization inhibitors with anti-angiogenic effects” (Bioorg Med Chem, 2021).

Tests used:
HCT-116 = assay: Antiproliferative activity against human HCT-116 cells assessed as reduction in cell growth incubated for 72 hrs by MTT assay; assay type: functional, cell-based; settings: HCT-116, 72 h
Method in brief: (§1)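 Log-phase cells seeded at 5 × 10³/well and grown 24 h, then exposed to graded compound concentrations for 72 h. MTT (5 mg/mL) added for 4 h; formazan dissolved in DMSO and absorbance read at 490 nm. IC50 calculated from growth inhibition; means ± SD of triplicate experiments.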

A549 = assay: Antiproliferative activity against human A549 cells assessed as reduction in cell growth incubated for 72 hrs by MTT assay; assay type: functional, cell-based; settings: A549, 72 h; method in brief: as §1
HeLa = assay: Antiproliferative activity against human HeLa cells assessed as reduction in cell growth incubated for 72 hrs by MTT assay; assay type: functional, cell-based; method in brief: as §1
MCF7 = assay: Antiproliferative activity against human MCF7 cells assessed as reduction in cell growth incubated for 72 hrs by MTT assay; assay type: functional, cell-based; settings: MCF7, 72 h; method in brief: as §1
HepG2 = assay: Antiproliferative activity against human HepG2 cells assessed as reduction in cell growth incubated for 72 hrs by MTT assay; assay type: functional, cell-based; settings: HepG2, 72 h; method in brief: as §1
WI-38 = assay: Cytotoxicity against human WI-38 cells assessed as reduction in cell growth incubated for 72 hrs by MTT assay; assay type: cell-based; settings: WI-38, 72 h; method in brief: as §1
[1] = (§2) Inhibition of pig brain tubulin polymerization by spectrophotometric method; assay type: tissue-based, Sus scrofa
Method in brief: (§3)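 Pig brain tubulin, purified by three assembly/disassembly cycles and phosphocellulose chromatography, mixed with compound at various concentrations. Buffer: PEM (100 mM PIPES, 1 mM MgCl₂, 1 mM EGTA) with 1 mM GTP and 5% glycerol. Polymerization followed at 37 °C by light scattering at 340 nm; plateau absorbance used for calculation.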

Sus scrofa = species: Sus scrofa; assay: as §2; assay type: tissue-based; method in brief: as §3

Row | SMILES | IC50 (HCT-116) [µM] | IC50 (A549) [µM] | IC50 (HeLa) [µM] | IC50 (MCF7) [µM] | IC50 (HepG2) [µM] | IC50 [1] [µM] | IC50 (WI-38) [µM] | inhibition (Sus scrofa)
1 | COc1ccc2c(Nc3cc(OC)c(OC)c(OC)c3)nn(C(C)C)c2n1 | 12 | 31.9 | 12.8 | 13.2 | 20 |  | 4.32 | 
2 | COc1ccc2c(N(c3cc(OC)c(OC)c(OC)c3)C(C)C)n[nH]c2n1 | > 50 | > 50 | 21.2 | > 50 | 24.5 |  | 6.04 | 
3 | COc1ccc2c(N(c3cc(OC)c(OC)c(OC)c3)C3CCCC3)nn(C3CCCC3)c2n1 | > 50 | > 50 | > 50 | > 50 | > 50 |  | 138 | 
4 | COc1ccc2c(Nc3cc(OC)c(OC)c(OC)c3)nn(-c3ccccc3)c2n1 | > 50 | > 50 | 22.5 | > 50 | 38.8 |  | 12.6 | 
5 | COc1ccc2c(N(C)c3cc(OC)c(OC)c(OC)c3)nn(C)c2n1 | > 50 | > 50 | 0.59 | > 50 | 2.52 |  | 22.8 | 
6 | COc1ccc2c(Nc3cc(OC)c(OC)c(OC)c3)nn(C3CCCC3)c2n1 | > 50 | > 50 | 6.28 | 22.4 | > 50 |  | 73.8 | 

The next compounds have a lower IC50 (HCT-116) than those just listed; values first:

Row | IC50 (HCT-116) [µM] | IC50 (A549) [µM] | IC50 (HeLa) [µM] | IC50 (MCF7) [µM] | IC50 (HepG2) [µM] | IC50 [1] [µM] | SMILES | IC50 (WI-38) [µM] | inhibition (Sus scrofa)
7 | 0.12 | 0.2 | 0.012 | 0.102 | 5.79 | 55.7 | COc1ccc2c(N(CCF)c3cc(OC)c(OC)c(OC)c3)n[nH]c2n1 | 16.5 | Dose-dependent effect
8 | 0.47 | 2.42 | 0.17 | 21.7 | 18.8 |  | COc1ccc2c(N(CC(F)F)c3cc(OC)c(OC)c(OC)c3)n[nH]c2n1 | 1.69 | 
9 | 3.37 | > 50 | 3.19 | 10.3 | 7.38 |  | COc1ccc2c(N(Cc3ccccc3)c3cc(OC)c(OC)c(OC)c3)n[nH]c2n1 | 1.67 | 
